Calls of active or inactive are those of the source. No cut-off for these calls is given here.
Columns and labels:
[1] = Cytotoxicity against human HL60 cells assessed as cell viability at 10 uM by MTT assay; format: cell-based; details: hl-60, 10 µM
[2] = target: T1, Multidrug resistance protein 1/Multidrug resistance associated protein 1 (Homo sapiens, UniProt P33527+P08183); assay: Activity at human MDR1/MRP1 overexpressed in doxorubicin-resistant human HL60R cells assessed as ATP consumption at 10 uM after 2 hrs by luminescence assay (reference value: 6350 +/- 303 RLU); format: cell-based
How it was run: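 HL60R cells at 2.5 × 10^5 cells/mL exposed to 10 µM compound (DMSO solution) for 2 h at 37 °C, 5% CO2; washed twice in cold PBS, resuspended at 1 × 10^6 cells/mL. 1 × 10^5 cells lysed in swab by 20 s agitation; ATP read by luciferase/d-luciferin bioluminescence on a luminometer.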

[3] = Cytotoxicity against human HL60R cells assessed as effect on cell cycle at 10 uM; format: cell-based
[4] = Cytotoxicity against human HL60R cells assessed as cell viability at 10 uM by MTT assay; format: cell-based
HL60R [5] = assay: Potentiation of doxorubicin-induced cell cycle arrest in human HL60R cells assessed as accumulation at G0/G1 phase at 10 uM after 24 hrs by propidium iodide staining-based flow cytometry; format: functional
How it was run: (§1)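 HL60R cells treated with compound plus 10 µM DXR for 24 and 48 h. Fixed in 70% ice-cold ethanol at -20 °C overnight, stained with PI 5 µg/mL plus DNase-free RNase A 10 µg/mL in PBS, 30 min at 37 °C in the dark. PI red fluorescence acquired on a linear scale at 600 nm by flow cytometry.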

HL60R [6] = assay: Potentiation of doxorubicin-induced cytotoxicity in human HL60R cells at 10 uM incubated for 2 hrs prior to doxorubicin challenge measured after 24 to 48 hrs by trypan blue staining-based haemocytometry; format: functional, cell-based
How it was run: (§2)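 HL60R cells seeded at 1.5 × 10^5 cells/mL; after 24 h, exposed to compound (10 µM) for 2 h, then 10 µM DXR added. Viable cells counted by Trypan Blue exclusion in a Bürker haemocytometer at 24 and 48 h. Mean ± SD, at least three independent experiments.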

[7] = target: T1, Multidrug resistance protein 1/Multidrug resistance associated protein 1; assay: Inhibition of MDR1/MRP1 overexpressed in doxorubicin-resistant human HL60R cells assessed as DXR accumulation at 0.4 uM incubated for 2 hrs prior to DXR challenge measured after 2 hrs by fluorescence assay relative to control; format: cell-based
How it was run: (§3)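 HL60 and HL60R cells (2.5 × 10^5 cells/mL) preincubated 2 h with compound, then 2 h with 10 µM DXR. Washed twice in cold PBS, resuspended at 1 × 10^6 cells/mL. Anthracycline fluorescence read immediately by flow cytometry (excitation 488 nm, emission 600 nm, log scale). Mean ± SD, ≥3 independent experiments; one-way ANOVA versus HL60R.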

[8] = Cytotoxicity against human HL60 cells assessed as effect on cell cycle at 10 uM; format: cell-based; details: hl-60, 10 µM
[9] = target: T2, ATP-dependent translocase ABCB1 (Homo sapiens, UniProt P08183); assay: Reversal of human MDR1-mediated drug efflux in mouse L5178 cells using rhodamine 123 as substrate assessed as fluorescence activity ratio at 40 uM incubated for 10 mins prior to substrate addition measured after 20 mins by FACScan flow cytometry relative to control; format: cell-based; details: l5178, 20 min
T2 sequence (P08183 whole entry): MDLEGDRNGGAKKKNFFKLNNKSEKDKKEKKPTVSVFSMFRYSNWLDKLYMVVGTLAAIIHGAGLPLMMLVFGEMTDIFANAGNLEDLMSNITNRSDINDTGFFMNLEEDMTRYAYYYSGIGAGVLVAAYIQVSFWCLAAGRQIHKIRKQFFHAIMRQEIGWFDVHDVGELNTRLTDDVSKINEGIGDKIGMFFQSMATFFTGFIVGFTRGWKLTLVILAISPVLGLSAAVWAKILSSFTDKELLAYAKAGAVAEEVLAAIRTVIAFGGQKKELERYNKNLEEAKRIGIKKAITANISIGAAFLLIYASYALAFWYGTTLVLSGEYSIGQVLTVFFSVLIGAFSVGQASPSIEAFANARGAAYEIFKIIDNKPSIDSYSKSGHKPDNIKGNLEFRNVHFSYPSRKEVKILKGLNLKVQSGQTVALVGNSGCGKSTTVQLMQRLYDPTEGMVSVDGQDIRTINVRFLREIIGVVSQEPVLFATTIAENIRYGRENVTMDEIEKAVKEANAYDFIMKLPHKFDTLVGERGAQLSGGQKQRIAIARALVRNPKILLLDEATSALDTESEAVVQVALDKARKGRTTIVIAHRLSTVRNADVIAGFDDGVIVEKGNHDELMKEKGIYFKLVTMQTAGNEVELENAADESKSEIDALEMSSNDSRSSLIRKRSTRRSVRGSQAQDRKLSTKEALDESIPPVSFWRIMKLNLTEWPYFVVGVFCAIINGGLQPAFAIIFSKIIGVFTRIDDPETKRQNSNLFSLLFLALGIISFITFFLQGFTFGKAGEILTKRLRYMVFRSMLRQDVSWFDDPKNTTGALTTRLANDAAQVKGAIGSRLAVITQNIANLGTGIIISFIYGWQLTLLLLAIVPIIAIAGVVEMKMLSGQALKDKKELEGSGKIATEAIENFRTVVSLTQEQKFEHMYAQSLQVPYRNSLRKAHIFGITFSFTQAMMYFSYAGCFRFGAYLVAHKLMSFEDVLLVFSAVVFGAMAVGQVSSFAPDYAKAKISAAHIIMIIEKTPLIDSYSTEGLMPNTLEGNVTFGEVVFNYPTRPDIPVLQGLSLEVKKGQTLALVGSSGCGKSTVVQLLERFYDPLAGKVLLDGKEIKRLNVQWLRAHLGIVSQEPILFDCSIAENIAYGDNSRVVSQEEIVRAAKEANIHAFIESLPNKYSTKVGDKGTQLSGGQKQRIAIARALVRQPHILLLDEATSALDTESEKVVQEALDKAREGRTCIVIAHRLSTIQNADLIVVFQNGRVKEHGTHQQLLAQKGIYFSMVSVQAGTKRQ

[10] = Lipophilicity, log P of the compound; format: physicochemical; details: octanol/water
[11] = target: T1, Multidrug resistance protein 1/Multidrug resistance associated protein 1; assay: Inhibition of MDR1/MRP1 overexpressed in doxorubicin-resistant human HL60R cells assessed as DXR accumulation at 10 uM incubated for 2 hrs prior to DXR challenge measured after 2 hrs by fluorescence assay relative to control; format: cell-based; how it was run: as §3
HL60R [12] = assay: Potentiation of doxorubicin-induced cell cycle arrest in human HL60R cells assessed as accumulation at G2/M phase at 10 uM after 24 hrs by propidium iodide staining-based flow cytometry; format: functional; how it was run: as §1
[13] = target: T2, ATP-dependent translocase ABCB1; assay: Reversal of human MDR1-mediated drug efflux in mouse L5178 cells using rhodamine 123 as substrate assessed as fluorescence activity ratio at 4 uM incubated for 10 mins prior to substrate addition measured after 20 mins by FACScan flow cytometry relative to control; format: cell-based; details: l5178, 20 min
HL60R [14] = assay: Potentiation of doxorubicin-induced cytotoxicity in human HL60R cells at 10 uM incubated for 2 hrs prior to doxorubicin challenge measured after 24 hrs by trypan blue staining-based haemocytometry; format: functional, cell-based; how it was run: as §2
HL60R [15] = assay: Potentiation of doxorubicin-induced cell cycle arrest in human HL60R cells assessed as exit from mitosis at 10 uM after 48 hrs by propidium iodide staining-based flow cytometry; format: functional; how it was run: as §1
HL60R [16] = assay: Potentiation of doxorubicin-induced cytotoxicity in human HL60R cells assessed as restart of cell growth at 10 uM incubated for 2 hrs prior to doxorubicin challenge measured after 24 hrs by trypan blue staining-based haemocytometry relative to control; format: functional; how it was run: as §2
HL60R [17] = assay: Potentiation of doxorubicin-induced cytotoxicity in human HL60R cells assessed as impairment of cell growth at 10 uM incubated for 2 hrs prior to doxorubicin challenge measured up to 24 hrs by trypan blue staining-based haemocytometry; format: functional; how it was run: as §2
[18] = target: T2, ATP-dependent translocase ABCB1; assay: Reversal of human MDR1-mediated drug efflux in mouse L5178 cells using rhodamine 123 as substrate assessed as fluorescence activity ratio at 0.8 uM incubated for 10 mins prior to substrate addition measured after 20 mins by FACScan flow cytometry relative to control; format: cell-based; details: l5178, 20 min
How it was run: (§4)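 L5178 MDR1-transfected and parental mouse lymphoma cells at 2 × 10^6/mL in serum-free McCoy's 5A. Preincubated with compound (0.4–40 µM) for 10 min at room temperature, then rhodamine-123 (5.2 µM final) added for 20 min at 37 °C; washed twice, resuspended in PBS, read by flow cytometry. Verapamil as positive control. R = (MDR treated/MDR control)/(parental treated/parental control).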

[19] = target: T2, ATP-dependent translocase ABCB1; assay: Reversal of human MDR1-mediated drug efflux in mouse L5178 cells using rhodamine 123 as substrate assessed as fluorescence activity ratio at 0.4 uM incubated for 10 mins prior to substrate addition measured after 20 mins by FACScan flow cytometry relative to control; format: cell-based; details: l5178, 20 min; how it was run: as §4
[20] = target: T2, ATP-dependent translocase ABCB1; assay: Reversal of human MDR1-mediated drug efflux in mouse L5178 cells using rhodamine 123 as substrate at 40 uM incubated for 10 mins prior to substrate addition by FACScan flow cytometry relative to verapamil; format: cell-based; details: l5178, 10 min; how it was run: as §4
HL60R [21] = assay: Induction of apoptosis in human HL60R cells assessed as chromatin condensation at 10 uM after 48 hrs by […] staining-based fluorescence microscopy; format: functional, cell-based
How it was run: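 HL60R cells co-treated 48 h with 10 µM compound plus 10 µM DXR. Cytospun onto slides (150 g, 5 min), PBS-washed, fixed in 4% paraformaldehyde, permeabilized with 0.5% Triton X-100 for 5 min at 4 °C, stained with Hoechst 0,1 mg/mL. Nuclear morphology examined by fluorescence microscopy.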

HL60R [22] = assay: Induction of apoptosis in human HL60R cells assessed as nuclear fragmentation at 10 uM after 48 hrs by […] staining-based fluorescence microscopy
[23] = Cell cycle arrest in human HL60R cells assessed as exit from mitosis at 10 uM after 24 hrs by propidium iodide staining-based flow cytometry; format: functional; how it was run: as §1
[24] = Cell cycle arrest in human HL60R cells assessed as accumulation at G2/M phase at 10 uM after 24 hrs by propidium iodide staining-based flow cytometry; format: functional; how it was run: as §1

Row | SMILES | Activity [1] | RLU [2] | Activity [3] | Activity [4] | Activity (HL60R [5]) | Activity (HL60R [6]) | inhibition (INH) [7] | Activity [8] | Ratio [9] | logP [10] | inhibition (INH) [11] | Activity (HL60R [12]) | Ratio [13] | further results
1 | COc1ccc(CCN(C)CC#CCN2C(=O)[C@@H]3[C@H]4c5ccccc5[C@H](c5ccccc54)[C@@H]3C2=O)cc1OC | Toxic | 2612 | Toxic | Toxic | Active | Active | Not Active | Toxic | – | – | – | – | – | –
2 | O=C1[C@@H]2[C@H]3c4ccccc4[C@H](c4ccccc43)[C@@H]2C(=O)N1CC#CCN1CCC(n2c(=O)[nH]c3ccccc32)CC1 | Non-toxic | 4363 | Non-toxic | Non-toxic | – | – | Not Active | Non-toxic | 44.6 | 2.54 | Not Active | Active | 6.39 | Activity (HL60R [14]): Active
3 | CN1CCN(CC#CCN2C(=O)[C@@H]3[C@H]4c5ccccc5[C@H](c5ccccc54)[C@@H]3C2=O)CC1 | Non-toxic | 3429 | Non-toxic | Non-toxic | – | – | Not Active | Non-toxic | 64.74 | 2.54 | Not Active | Active | 9.59 | Activity (HL60R [15]): inactive; Activity (HL60R [16]): inactive; Activity (HL60R [17]): Active
4 | O=C1[C@@H]2[C@H]3c4ccccc4[C@H](c4ccccc43)[C@@H]2C(=O)N1CC#CCN1CCN(C(c2ccc(F)cc2)c2ccc(F)cc2)CC1 | Non-toxic | 4276 | Non-toxic | Non-toxic | Active | Active | Not Active | Non-toxic | 33.38 | 6.3 | Active | – | 28.27 | Ratio [18]: 8.22; Ratio [19]: 5.19
5 | C#CCN1C(=O)[C@@H]2[C@H]3c4ccccc4[C@H](c4ccccc43)[C@@H]2C1=O | – | – | – | – | – | – | – | – | – | – | Not Active | – | – | –
6 | O=C1[C@@H]2[C@H]3c4ccccc4[C@H](c4ccccc43)[C@@H]2C(=O)N1CC#CCN1CCN(c2ccccc2)CC1 | Non-toxic | 3650 | Non-toxic | Non-toxic | – | – | Not Active | Non-toxic | 11.52 | 2.54 | Not Active | Active | 7.56 | Activity (HL60R [15]): inactive; Ratio [20]: 2; Activity (HL60R [16]): inactive; Activity (HL60R [17]): Active
7 | COc1cccc2c1C(=O)c1c(O)c3c(c(O)c1C2=O)C[C@@](O)(C(=O)CO)C[C@@H]3O[C@H]1C[C@H](N)[C@H](O)[C@H](C)O1 | – | – | – | – | – | – | – | – | – | – | – | – | – | Activity (HL60R [21]): Active; Activity (HL60R [22]): Active; Activity [23]: inactive; Activity [24]: Active
8 | O=C1[C@@H]2[C@H]3c4ccccc4[C@H](c4ccccc43)[C@@H]2C(=O)N1CC#CCN1CCN(Cc2ccccc2)CC1 | Non-toxic | 3957 | Non-toxic | Non-toxic | Active | Active | Not Active | Non-toxic | 85.46 | 2.54 | Active | – | 54.832 | Ratio [20]: 15; Ratio [18]: 7.76; Ratio [19]: 2.62
